The test system of assay [1] is Human immunodeficiency virus 1. Kind of assay: Antiviral activity against multidrug-resistant Human immunodeficiency virus 1 MDR/TM harboring protease L10I, K14R, R41K, M46L, I54V, L63P, A71V, V82A, L90M, I93L mutation infected in PHA-stimulated human PBMC assessed as inhibition of p24 Gag protein production. The format is functional, organism-based. The method in brief:
(§1)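 PHA-stimulated PBMCs served as target cells, and inhibition of p24 Gag protein production was the end point. Fold change was taken against the wild-type HIV-1ERS104pre IC50. Each assay was run in duplicate or triplicate. Values are means (±1 standard deviation) from three independent experiments.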

Assay [2] deals with Human immunodeficiency virus 1. Kind of assay: Ratio of IC50 for Human immunodeficiency virus 1 MDR/C to IC50 for wild-type Human immunodeficiency virus 1 ERS104pre. The format is functional.
Assay [3] deals with Human immunodeficiency virus 1. The assay is described as follows: Antiviral activity against multidrug-resistant Human immunodeficiency virus 1 subtype B harboring protease L10I, L33I, M36I, M46I, F53L, K55R, I62 V, L63P, A71 V, G73S, V82A, L90M, I93L mutation infected in PHA-stimulated human PBMC assessed as inhibition of p24 Gag protein production. The format is functional, organism-based. The method, boiled down:
as §1

Assay [4] has as its system Human immunodeficiency virus 1. Kind of assay: Antiviral activity against multidrug-resistant Human immunodeficiency virus 1 MDR/C harboring protease L10I, I15 V, K20R, L24I, M36I, M46L, I54V, I62 V, L63P, K70Q, V82A, L89 M mutation infected in PHA-stimulated human PBMC assessed as inhibition of p24 Gag protein production. The format is functional, organism-based. The method, boiled down: as §1

Assay [5] concerns Human immunodeficiency virus 1. Kind of assay: Ratio of IC50 for Human immunodeficiency virus 1 MDR/B to IC50 for wild-type Human immunodeficiency virus 1 ERS104pre. It counts as functional.
Assay [6] relates to Human immunodeficiency virus 1. Kind of assay: Ratio of IC50 for Human immunodeficiency virus 1 MDR/TM to IC50 for wild-type Human immunodeficiency virus 1 ERS104pre. The format is functional.
The subject of assay [7] is Human immunodeficiency virus 1. Kind of assay: Antiviral activity against multidrug-resistant Human immunodeficiency virus 1 MDR/G harboring protease L10I, V11I, T12E, I15 V, L19I, R41K, M46L, L63P, A71T, V82A, L90 M mutation infected in PHA-stimulated human PBMC assessed as inhibition of p24 Gag protein production. The format is functional, organism-based. The method in brief: as §1

For assay [8], the system named is Human immunodeficiency virus 1. The assay is described as follows: Ratio of IC50 for Human immunodeficiency virus 1 MDR/G to IC50 for wild-type Human immunodeficiency virus 1 ERS104pre. It counts as functional. The method, boiled down: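 Antiviral IC50s measured against each multidrug-resistant clinical isolate and wild-type HIV-1ERS104pre in PHA-stimulated PBMCs as target cells, with inhibition of p24 Gag production as the end point. The fold change is the isolate IC50 divided by the wild-type IC50. Assays were run in duplicate or triplicate; values are means (±1 SD) of three independent experiments.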

Assay [9] relates to Human immunodeficiency virus 1. Kind of assay: Antiviral activity against Human immunodeficiency virus 1 LAI infected in human MT2 cells by MTT assay.
For assay [10], the system named is Human immunodeficiency virus 1. The assay is described as follows: Antiviral activity against wild type Human immunodeficiency virus 1 ERS104pre infected in PHA-stimulated human PBMC assessed as inhibition of p24 Gag protein production. The format is functional, organism-based. The method in brief: as §1
Another assay deals with Protease (Human immunodeficiency virus 1, UniProt Q9YQ12). Kind of assay: Inhibition of Human immunodeficiency virus 1 protease assessed as release of fluorescent N-terminal tripeptide using fluorogenic substrate by continuous fluorometric assay.
Protease, sequence (Q9YQ12 whole entry): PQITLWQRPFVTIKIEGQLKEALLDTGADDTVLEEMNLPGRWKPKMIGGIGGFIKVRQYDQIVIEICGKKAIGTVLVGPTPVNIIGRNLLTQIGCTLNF

In the case of `CC(C)CN(C[C@@H](O)[C@H](Cc1ccccc1)NC(=O)O[C@H]1CCOC1)S(=O)(=O)c1ccc(N)cc1`, the IC50 in [1] is 190 nM; in assay [3], 930 nM; in [4], 260 nM; in [7] it was 380 nM. Besides, the “Ratio IC50” value in assay [2] is listed as 9; in assay [5], 31; in assay [6], 6; in assay [8], 12.

Consider `COc1ccc(S(=O)(=O)N(CC(C)C)C[C@@H](O)[C@H](Cc2ccccc2)NC(=O)O[C@@H]2C[C@@H]3[C@@H](O)CO[C@@H]3C2)cc1`, for which the IC50 in assay [1] is 3.1 nM; in assay [9] it was 2.9 nM; in assay [3], 29 nM; in assay [4] it was 22 nM; in [7], 4.5 nM; in assay [10], 2.9 nM.

`COc1ccc(S(=O)(=O)N(CC(C)C)C[C@@H](O)[C@H](Cc2ccccc2)NC(=O)O[C@@H]2C[C@@H]3C(=O)CO[C@@H]3C2)cc1` showed a concentration for half-maximal inhibition (IC50) in assay [9] of 14 nM. Also, the Ki at Protease amounted to 0.95 nM.

With `COc1ccc(S(=O)(=O)N(CC(C)C)C[C@@H](O)[C@H](Cc2ccccc2)NC(=O)O[C@@H]2C[C@@H]3[C@H](O)CO[C@@H]3C2)cc1`, the concentration for half-maximal inhibition (IC50) is 41 nM in assay [1]; 7 nM in assay [9]; more than 1000 nM in [3]; more than 1000 nM in assay [4]; 270 nM in assay [7]; 20 nM in [10]. Further, the inhibition constant Ki on Protease was found to be 0.077 nM.

In the case of `CC(C)CN(C[C@@H](O)[C@H](Cc1ccccc1)NC(=O)O[C@@H]1C[C@@H]2[C@H](O)CO[C@@H]2C1)S(=O)(=O)c1ccc(N)cc1`, the midpoint of inhibition in [9], the IC50, lay at 25 nM. Besides, the inhibition constant (Ki) at Protease came to 0.079 nM.

Regarding `CC(C)CN(C[C@@H](O)[C@H](Cc1ccccc1)NC(=O)O[C@@H]1C[C@@H]2[C@H](O)CO[C@@H]2C1)S(=O)(=O)c1ccc(CO)cc1`, half-maximal inhibition in assay [9] (IC50) required 19 nM. Also, the inhibition constant (Ki) at Protease is 0.06 nM.

With `COc1ccc(S(=O)(=O)N(CC(C)C)C[C@@H](O)[C@H](Cc2ccccc2)NC(=O)O[C@@H]2C[C@@H]3[C@H](OC)CO[C@@H]3C2)cc1`, the half-inhibitory concentration (IC50) in assay [9] amounted to 37 nM. Also, the inhibition constant (Ki) at Protease stood at 0.39 nM.

`CC(C)CN(C[C@@H](O)[C@H](Cc1ccccc1)NC(=O)O[C@@H]1C[C@@H]2[C@@H](O)CO[C@@H]2C1)S(=O)(=O)c1ccc(N)cc1` displayed an IC50 in [9] of 36 nM. For the same molecule, on Protease, the inhibitory constant (Ki) stood at 0.006 nM.

The molecule `COc1ccc(S(=O)(=O)N(CC(C)C)C[C@@H](O)[C@H](Cc2ccccc2)NC(=O)O[C@@H]2C[C@@H]3[C@@H](OC)CO[C@@H]3C2)cc1` registered a concentration for half-maximal inhibition (IC50) in assay [9] of 3.4 nM. Moreover, the Ki at Protease came to 0.006 nM.

`COc1ccc(S(=O)(=O)N(CC(C)C)C[C@@H](O)[C@H](Cc2ccccc2)NC(=O)O[C@@H]2C[C@@H]3[C@H](C)CO[C@@H]3C2)cc1`: the 50% inhibitory concentration (IC50) in [9] is 25 nM. In addition, the Ki on Protease amounted to 0.16 nM.

Take `COc1ccc(S(=O)(=O)N(CC(C)C)C[C@@H](O)[C@H](Cc2ccccc2)NC(=O)O[C@@H]2C[C@@H]3[C@@H](C)CO[C@@H]3C2)cc1`: the inhibitory constant (Ki) at Protease is 0.017 nM.

Consider `COc1ccc(S(=O)(=O)N(CC(C)C)C[C@@H](O)[C@H](Cc2ccccc2)NC(=O)O[C@@H]2C[C@@H]3[C@H](N(C)C)CO[C@@H]3C2)cc1`, for which the Ki at Protease was 12.5 nM.

(Values after ChEMBL document CHEMBL1817554, “Design of HIV-1 protease inhibitors with C3-substituted hexahydrocyclopentafuranyl urethanes as P2-ligands: synthesis, biological evaluation, and protein-ligand X-ray crystal structure” (J Med Chem, 2011).)
